# Dynein transport: blocks dynein driven cargo transport along microtubules. 3617.4 mouse cells, GR-EGFP nuclear translocation imaging; test concentration mostly 20 µM; stimulated with dexamethasone, 1 µM; stronger effect = lower value. z-score, hits read low. 220,000 tested, 0.47% active. AID 1381;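 active = plate z-score of nuclear minus cytoplasmic receptor signal below a set negative limit, without overly bright fluorescence or cell loss, cut at about -3.5 in these data, passing the limit was not always enough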;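 also: z-score of nuclear minus cytoplasmic ring GR-EGFP intensity difference per well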
#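 medium = tetracycline-free induction medium containing charcoal-stripped FBS | probe or stimulus = dexamethasone, 1.0 µM final | timing = 48 h induction, then 1 h compound, then 30 min agonist, 37 °C | detection = automated 10x imaging of fixed Hoechst-stained cells | read-out basis = nuclear versus cytoplasmic GR-EGFP signal, averaged per well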
# MT stabilizer: microtubule stabilizers in HeLa cells. HeLa tubulin immunostaining HCS, 24 h; share of cells brighter than vehicle mean+2SD. % tubulin-high responders, % at 10 µM. 200,000 tested, 0.83% active;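 active = plate Z-score above 3 for both tubulin-high and condensed-nucleus cell shares, with cell loss under 80%, at 10 µM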;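 also: anti alpha tubulin signal scored within the nucleus-defined area of each cell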
# Rad51 HR inh: Rad51 (human) homologous recombination inhibition; hRad51 DNA strand exchange, fluorescence dequenching; inhibition, % at 10 µM; 200,000 tested, 0.085% active; AID 1385;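 active = inhibition above 40% at the single screening dose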
# Target sequence (Q06609 whole entry, looked up): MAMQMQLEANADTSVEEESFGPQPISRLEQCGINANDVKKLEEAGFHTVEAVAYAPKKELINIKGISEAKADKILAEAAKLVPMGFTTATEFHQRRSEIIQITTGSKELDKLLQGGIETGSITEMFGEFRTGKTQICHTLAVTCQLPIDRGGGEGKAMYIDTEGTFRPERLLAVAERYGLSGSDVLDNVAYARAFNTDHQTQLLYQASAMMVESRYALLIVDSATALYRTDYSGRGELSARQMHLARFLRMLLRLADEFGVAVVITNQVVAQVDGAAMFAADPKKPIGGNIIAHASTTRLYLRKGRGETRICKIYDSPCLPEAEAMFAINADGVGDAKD
#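 Test system: preformed human Rad51 ssDNA filaments; also added: Donor/quencher-labelled 47-bp dsDNA substrate; doses: 10 µM final, single point; times: 37 °C 15-min filament assembly, 30-min compound preincubation, 15-min exchange; detection: FRET fluorescence dequenching, excitation 485 nm, emission 520 nm; read-out basis: Fluorescence-based percent inhibition, control- and blank-normalised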
# TbHK1 inh: T. brucei hexokinase 1 inhibition; inhibition, % at 10 µM; 220,000 tested, 0.11% active; recombinant TbHK1, G6PDH-coupled NADH A340;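 active = inhibition of 50% or more in the single-dose primary screen; inactive = inhibition below 50%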
# b-catenin transl: modulators of beta-catenin nuclear translocation; nuclear translocation activity, % at 5 µM; HeLa beta-catenin nuclear translocation, immunofluorescence imaging; 190,000 tested, 0.3% active; AID 1665;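 active = nuclear translocation activity above 50% at 5 µM, with a well cell count of 50 or more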;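 also: per-cell ratio of nuclear to cytoplasmic median beta-catenin stain intensity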
#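 Test system: human HeLa cells, native beta-catenin. Compound dosing: 5 µM primary single dose, 0.1% DMSO, 0.02–20 µM confirmation series. Incubation: compound exposure 24 h at 37°C. Detection: beta-catenin immunostaining with DAPI counterstain, 20x imaging, 6 fields/well. Read-out basis: Nuclear/cytoplasmic beta-catenin signal ratio, % activation.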
# Numbers stand for hits; - = inactive; . = not tested or not shown. Only some compounds are listed: those with a hit (about 1.5% of all), similar ones and a draw of the others.
SMILES,Dynein transport,MT stabilizer,Rad51 HR inh,TbHK1 inh,b-catenin transl
Cc1ccc(N/N=C(\Cc2nc3ccccc3[nH]2)c2ccccc2)cc1,-,-,.,-,107
CCN1CCN(Cc2nc3c(c(=O)[nH]c(=O)n3C)n2Cc2ccccc2Cl)CC1,-,-,-,-,-
O=C(c1ccc(Cl)c(S(=O)(=O)NCc2ccco2)c1)N1CCN(c2ccccc2F)CC1,-,41,-,-,.
CCOc1cc(CNc2ccc3c(c2)OCCO3)cc(Br)c1OC,-,-,-,-,143
Cc1cccc(-n2c3nc(=O)[nH]c(=O)c-3cc3cc([N+](=O)[O-])ccc32)c1,-,-,-,-,-
NC(=O)COC(=O)c1ccc(NS(=O)(=O)c2ccc3c(c2)OCCO3)cc1,-,.,-,-,-
CCOC(=O)C(C)Oc1cccc2c(=O)n(CC(=O)NCc3ccccc3)ccc12 (stereo unspecified),-,.,.,-,51
CCOC(=O)COc1cccc2c(=O)n(CC(=O)NCCc3ccccc3)ccc12,-,-,-,-,-
Cc1ccc(C(=O)/C=C/c2ccc(-c3ccccc3[N+](=O)[O-])o2)cc1,-,-,-,-,-
CNc1nc(SC)nc2ccccc12,-,-,-,-,-
COc1ccc(OC)c(C(=O)c2oc3ccccc3c2NC(C)=O)c1,-,17,-,-,-
COC(=O)Cn1c2ccc(Cl)cc2c2nc(C)sc21,-,.,-,-,-
CN=C1c2cc3cc(OC)ccc3n2CCN1Cc1ccccc1,-,40,.,-,.
O=C(O)c1ccc(-n2cncn2)c([N+](=O)[O-])c1,-,.,.,-,-
COc1ccc(NC(=O)CN(c2ccc([N+](=O)[O-])cc2)S(=O)(=O)c2ccccc2)cc1,-,14,-,-,-
Cc1nc2c3cc(Cl)ccc3n(CCN3CCCCC3)c2s1,-,24,-,-,97
Cc1ccc2nc(-c3ccc(NC(=S)NC(=O)C(C)C)cc3)sc2c1,-,-,-,-,-
OC(CNCc1ccc(-c2ccccc2)cc1)c1ccccc1 (stereo unspecified),-,-,-,-,68
CCN(CC)CCNC(=O)c1ccc(NC(=O)c2cn(-c3ccccc3)nc2-c2cccs2)cc1,-7.3,-,-,-,-
Cc1ccc(Oc2c(CO)c(-c3ccccc3)nn2C)cc1,-,18,-,-,-
COc1cccc(/C=C/C(=O)c2ccc(NS(=O)(=O)c3ccc(C)cc3)cc2)c1,-,-,-,-,.
COc1ccc(Nc2ncccc2C(=O)NCc2ccccc2)cc1,-,-,-,-,.
Cc1cc(-n2ccnc2)n2c(nc3ccccc32)c1C#N,-,-,-,-,.
CCOC(=O)c1ccc2c(c1)N(CC)/C(=C\C=C1/SC(=S)N(CC)C1=O)N2CC,-6,-,.,-,.
COc1ccc(C(=O)c2cc([N+](=O)[O-])ccc2N2CCOCC2)cc1,-,-,-,-,57.1
SMILES,Dynein transport,MT stabilizer,Rad51 HR inh,TbHK1 inh,b-catenin transl
CCN(C(=O)CSc1nc2ccccc2c(=O)n1-c1ccc(C)cc1)C1CCS(=O)(=O)C1 (stereo unspecified),-,-,-,-,-
O=C(NCc1ccccn1)c1ccc(Cl)c(S(=O)(=O)N2CCCCC2)c1,-,-,-,-,-
Cc1ccc(C)c(NC(=O)c2cccc(Oc3ccc([N+](=O)[O-])cc3Cl)c2)c1,-,-,-,-,62
COc1cccc(NC(=O)C2CCCCC2)c1,-,-,-,-,-
O=C(CCc1ccccc1)NCC(=O)N/N=C/c1ccc(O)cc1O,-,.,-,-,-
CCOC(=O)c1ccc(NC(=S)Nc2ccccc2)cc1,-,-,-,-,-
FC(F)(Cl)c1nnc2ccc(Cl)nn12,-,-,-,-,-
O=c1c2c3c(sc2nc(NCCO)n1CCc1ccccc1)CCCCC3,-,19,-,-,-
CC(C)NC(=O)c1ccccc1-c1ccccc1,-,-,-,-,-
O=C(c1cnn2c1NC(c1ccco1)CC2C(F)(F)F)N1CCN(c2cccc(Cl)c2)CC1 (stereo unspecified),-,45,-,-,-
c1ccc(-c2cc(-c3nnc4n3N=C(c3ccc5ccccc5c3)CS4)[nH]n2)cc1,-,21,-,-,-
Cc1c(C(=O)N/N=C/c2ccc(N(C)C)cc2)[nH]c2ccc(Cl)cc12,-,-,.,-,-
COc1ccc(NC(=O)c2ccc3c(c2)NC(=O)CS3)cc1S(=O)(=O)Nc1ccc(Br)cc1,-,-,-,-,-
O=C(N/C(=C/c1ccc(Cl)cc1)c1nc2ccccc2[nH]1)c1ccco1,-,-,.,-,-
COc1ccccc1NC(=S)N(Cc1ccco1)Cc1cc2cc(C)ccc2[nH]c1=O,-,33,.,-,-
OCC(O)CNC(=S)NC1CCCCC1 (stereo unspecified),-,-,-,-,-
CC(O/N=C/c1ccccc1OC(F)F)C(=O)Nc1cccc(S(=O)(=O)N2CCOCC2)c1 (stereo unspecified),-,-,-,-,-
C=CCOc1ccc(C2C(C#N)=C(N)N(Nc3ccccc3)C3=C2C(=O)CC(C)(C)C3)cc1OC (stereo unspecified),-,31.8,-,-,-
COC(=O)C1=C(NC(=O)c2cccs2)CCS1,-,-,-,66,-
O=C(C1c2ccccc2Oc2ccccc21)N1CCN(c2ccc(Cl)cc2)CC1,-,33,.,-,.
COc1cc(C2C=C(c3cccs3)Nc3ncnn32)cc(OC)c1OC (stereo unspecified),-,-,-,-,119
O=C(/C=C/c1ccccc1[N+](=O)[O-])c1ccccc1Br,-,29,-,-,-
Cc1nnc(Sc2c(N)n(C)c(=O)n(C)c2=O)s1,-,-,-,-,-
COc1cccc(-c2nnc(N(C)C(=O)C3CCOC3)s2)c1 (stereo unspecified),-,-,-,-,-
Cc1ccc(-c2nc3ccccc3o2)cc1NC(=O)Cc1cccs1,-,-,-,-,-
SMILES,Dynein transport,MT stabilizer,Rad51 HR inh,TbHK1 inh,b-catenin transl
O=C(OCCN1C(=O)c2cccc3c(N4CCOCC4)ccc(c23)C1=O)c1ccccc1Cl,-,14,-,-,.
CC(C)(C)C(=O)C[n+]1ccccc1,-,-,-,-,-
O=C(Nc1ccccc1N1CCOCC1)c1ccc(Cl)c(S(=O)(=O)NCc2ccco2)c1,-,-,-,-,-
O=c1[nH]c2cc3c(cc2cc1CN(CCc1ccccc1)Cc1nnnn1C1CCCC1)OCCO3,-,-,-,-,-
O=[N+]([O-])c1ccc(/C=N/N=C/c2ccc([N+](=O)[O-])o2)o1,-3.59,-,-,-,-
O=C(COc1ccccc1-c1ccccc1)N/N=C/c1cccc2ccccc12,-,-,-,-,112

# Bioassay records from PubChem.
